# Source: PubChem BioAssay
# Calls of active or inactive are those of the source. Cut-off read from the data, not from the text of the source, unless noted: active = inhibition above about 30%; inactive = the rest.
# Legend:
# [1] = reducers of endogenous Her2 protein level, primary screen, SKBR3 breast tumor cells, AlphaScreen, ATP viability (AID 461;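 active = Her2 level under about 52% in both replicate screens, with viability over 70% of control, limit read from the data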;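 for Her2 level: lower value means less Her2 protein in the cells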;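 for viability: percent of carrier control wells set as 100% viability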); conditions: 18-24 h, measured here: SKBR3 viability, ATP luminescence, at 10 µM
# [2] = target: Receptor tyrosine-protein kinase erbB-2 (Homo sapiens) (UniProt P04626); assay: as above; conditions: 18-24 h, at 10 µM, stronger effect = lower value
# Sequence of Receptor tyrosine-protein kinase erbB-2 (Homo sapiens) (P04626 whole entry, looked up): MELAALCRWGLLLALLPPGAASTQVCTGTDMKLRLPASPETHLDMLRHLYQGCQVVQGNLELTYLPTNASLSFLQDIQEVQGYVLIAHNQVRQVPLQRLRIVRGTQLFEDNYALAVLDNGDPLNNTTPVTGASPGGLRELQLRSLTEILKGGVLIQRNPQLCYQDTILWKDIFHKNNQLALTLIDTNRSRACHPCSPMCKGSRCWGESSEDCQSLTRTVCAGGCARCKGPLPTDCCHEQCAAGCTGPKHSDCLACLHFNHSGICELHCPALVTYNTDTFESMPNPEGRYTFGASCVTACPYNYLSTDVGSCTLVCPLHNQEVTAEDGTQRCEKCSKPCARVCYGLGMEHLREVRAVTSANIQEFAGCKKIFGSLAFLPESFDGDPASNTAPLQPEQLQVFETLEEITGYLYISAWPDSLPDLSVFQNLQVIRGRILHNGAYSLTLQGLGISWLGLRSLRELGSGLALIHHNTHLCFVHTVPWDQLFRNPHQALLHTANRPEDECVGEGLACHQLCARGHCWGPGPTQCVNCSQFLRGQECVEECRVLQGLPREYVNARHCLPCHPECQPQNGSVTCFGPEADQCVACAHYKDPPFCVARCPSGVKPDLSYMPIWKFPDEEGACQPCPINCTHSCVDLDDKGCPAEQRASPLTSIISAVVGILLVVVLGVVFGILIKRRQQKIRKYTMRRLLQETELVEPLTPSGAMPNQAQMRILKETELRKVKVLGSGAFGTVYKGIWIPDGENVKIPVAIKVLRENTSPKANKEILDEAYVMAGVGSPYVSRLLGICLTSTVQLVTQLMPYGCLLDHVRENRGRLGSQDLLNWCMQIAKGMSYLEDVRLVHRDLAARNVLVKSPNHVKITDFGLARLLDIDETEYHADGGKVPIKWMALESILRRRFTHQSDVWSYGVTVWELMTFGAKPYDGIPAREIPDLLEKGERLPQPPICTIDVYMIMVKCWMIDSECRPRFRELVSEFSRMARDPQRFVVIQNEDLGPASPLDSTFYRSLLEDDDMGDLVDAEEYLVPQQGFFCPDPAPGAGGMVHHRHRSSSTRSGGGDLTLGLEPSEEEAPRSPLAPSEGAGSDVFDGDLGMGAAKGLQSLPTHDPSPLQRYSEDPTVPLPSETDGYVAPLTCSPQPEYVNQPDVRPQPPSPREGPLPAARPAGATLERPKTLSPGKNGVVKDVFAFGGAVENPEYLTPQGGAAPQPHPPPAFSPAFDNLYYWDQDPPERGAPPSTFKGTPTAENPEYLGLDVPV
# [3] = SK-BR-3 cell growth inhibitors, pilot screen, 24 h, human (AID 572;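 active = viability at or below 10% of carrier control in both of two separate runs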;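 note: compound exposure lasted between 18 and 24 h rather than exactly 24 h; 100% = carrier-treated control wells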); conditions: SK-BR-3 viability, CellTiter-Glo luminescence, at 10 µM, stronger effect = lower value
# [4] = HUVEC growth inhibition – cell-based, human, primary screen (AID 575;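 active = viability at or below 30% in both replicate assays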;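 note: 100% = median of untreated cell wells with 0.1% DMSO on each plate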); conditions: HUVEC proliferation, CellTiter-Glo luminescence, 72 h; at 10 µM; stronger effect = lower value
# In short: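 System: primary human umbilical vein endothelial cells; Quantity: 1250 endothelial cells in each well; Buffer or medium: supplemented EBM, 2% fetal bovine serum; Doses: one dose, 10 µM final, 0.1% DMSO; Incubation: 72 h compound incubation; Technique: ATP-based CellTiter-Glo luminescent read; Evaluation: percent of median DMSO-control luminescence; Controls: vehicle and MePR control wells.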
# [5] = growth inhibitors of H69AR lung tumor, primary screen, human, duplicate replicates (AID 580;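 active = viability at or under a set limit in both replicates, limit being median viability minus 3 SD, cut at about 48% in these data, passing the limit was not always enough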;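 note: 100% = mean luminescence of untreated wells and 0% = no signal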); conditions: H69AR lung tumor cells viability, ATP luminescence, 72 h; at 10 µM; stronger effect = lower value
# [6] = reversal of MRP1-mediated doxorubicin resistance, pilot screen, H69AR cells, doxorubicin co-treatment (AID 601;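 active = viability loss from added drug above about 55%, and viability with drug at most 40%, in both replicates, limit read from the data, passing the limit was not always enough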); conditions: CellTiter-Glo, 72 h, at 10 µM; for differential viability (reversal): stronger effect = higher value
# [7] = 384-well plate pilot, post-Golgi transport modulator project, inhibition of yeast transport mutant growth (AID 636; in the data active = inhibition above about 31%); conditions: absorbance 615 nm, about 18 h, stronger effect = higher value
# [8] = growth suppression of yeast trafficking mutant, preliminary HTS, modulators of trafficking downstream of Golgi apparatus project, 1536-format plate, OD 615 nm (AID 637); conditions: yeast transport mutant growth, absorbance 615 nm, 18 h; stronger effect = higher value
# [9] = H69AR cells + 2 uM doxorubicin, measured here: viability with 2 uM doxorubicin, stronger effect = lower value
# [10] = H69AR cells, compound alone cytotoxicity
Compound,viability [1] [%],Her2 level [2],viability [3],viability [4],viability [5],differential viability (reversal) ([6]; H69AR cells + 2 uM doxorubicin),"viability [6, 9] [%]","viability [6, 10] [%]",inhibition [7],inhibition [8]
O=C(O)C1CC(=O)N(c2ccc(Br)cc2)C1 (stereo not given),81.5,122% (inactive),81.5% (inactive),94.6% (inactive),93.8% (inactive),4.02% (inactive),89.8,93.8,-6.05% (inactive),-4.1% (inactive)
COC(=O)C1C(=O)c2c([nH]c(C(=O)OCCOC(C)C)c2C)CC1C (stereo not given),100,111% (inactive),100% (inactive),97.8% (inactive),99.5% (inactive),7.92% (inactive),91.6,99.5,-2.11% (inactive),-11.5% (inactive)
Nc1nnc(SCC(=O)N2CCc3ccccc32)n1-c1ccccc1,102,80% (inactive),102% (inactive),82% (inactive),101% (inactive),6.62% (inactive),94.5,101,-4.8% (inactive),0.32% (inactive)
CCSc1nc2c(c(=O)n1CC)SC(C)C2 (stereo not given),102,86.5% (inactive),102% (inactive),111% (inactive),94.1% (inactive),6.39% (inactive),87.7,94.1,-5.47% (inactive),6.07% (inactive)
CC(C)C1N=C2c3ccccc3N=C(SCc3cc(=O)n4ccccc4n3)N2C1=O (stereo not given),89,135% (inactive),89% (inactive),97.6% (inactive),80.1% (inactive),-20.5% (inactive),101,80.1,2.24% (inactive),-3.67% (inactive)
CCOC(=O)C(C)(C)Sc1nc2c(cnn2-c2ccc(C)cc2)c(=O)[nH]1,99,100% (inactive),99% (inactive),90.4% (inactive),79.9% (inactive),-16.5% (inactive),96.3,79.9,-1.95% (inactive),-0.79% (inactive)
Cc1cc(NC(=O)CCC(=O)N(CCc2ccccc2)C(C(=O)NC2CCCC2)c2ccco2)no1 (stereo not given),85.5,99% (inactive),85.5% (inactive),79.2% (inactive),99.2% (inactive),4.1% (inactive),95.1,99.2,1.47% (inactive),-2.13% (inactive)
COc1ccccc1N1C(=O)CC(Sc2nc(C)cc(C)n2)C1=O (stereo not given),87,96.5% (inactive),87% (inactive),102% (inactive),83.4% (inactive),-9.3% (inactive),92.7,83.4,-5.84% (inactive),-7.21% (inactive)
O=c1oc2ccccc2c2nccnc12,93.5,115% (inactive),93.5% (inactive),103% (inactive),96.5% (inactive),5.08% (inactive),91.4,96.5,-0.13% (inactive),-9.5% (inactive)
Cc1ccc(C(C)n2cc(C(=O)NCCN3CCN(C)CC3)nn2)cc1 (stereo not given),106,94% (inactive),106% (inactive),93.5% (inactive),86.1% (inactive),-5% (inactive),91.1,86.1,-2.21% (inactive),-6.19% (inactive)
COc1cc2c(cc1OC)C(C)N(C(=O)c1cc3n(n1)C(C(F)(F)F)CC(c1ccco1)N3)CC2 (stereo not given),108,68.5% (inactive),108% (inactive),62% (inactive),75% (inactive),-14.3% (inactive),89.3,75,-6% (inactive),4.26% (inactive)
COc1cccc(Oc2ccc(N)cn2)c1,87,106% (inactive),87% (inactive),109% (inactive),88.1% (inactive),3.66% (inactive),84.4,88.1,-2.37% (inactive),-4.43% (inactive)
COc1cccc(N2CCN(CC(=O)Nc3nnc(-c4ccccc4)s3)CC2)c1,86,86% (inactive),86% (inactive),54.7% (inactive),83.5% (inactive),-19.7% (inactive),103,83.5,-3.12% (inactive),-1.64% (inactive)
COc1ccc(OCCOC(=O)c2cccs2)cc1,97.5,92% (inactive),97.5% (inactive),111% (inactive),109% (inactive),19% (inactive),89.5,109,-6.22% (inactive),5.24% (inactive)
[O-][n+]1c2ccc3nonc3c2nn1-c1ccccc1Cl,136,124% (inactive),136% (inactive),89.3% (inactive),95.1% (inactive),16.1% (inactive),79,95.1,-0.4% (inactive),-6.45% (inactive)
CCOC(=O)c1sc(N)c(C(=O)OCC)c1COC(=O)C1CC(=O)N(Cc2ccco2)C1 (stereo not given),91.5,113% (inactive),91.5% (inactive),80.7% (inactive),72.4% (inactive),22.6% (inactive),49.8,72.4,-7.6% (inactive),-8.71% (inactive)

Compound,viability [1] [%],Her2 level [2],viability [3],viability [4],viability [5],differential viability (reversal) ([6]; H69AR cells + 2 uM doxorubicin),"viability [6, 9] [%]","viability [6, 10] [%]",inhibition [7],inhibition [8]
CNC(=O)CN(c1cc(C)ccc1OC)S(=O)(=O)c1ccc(C)cc1,93,113% (inactive),93% (inactive),108% (inactive),103% (inactive),2.79% (inactive),100,103,-2.93% (inactive),-7.58% (inactive)
CCOC(=O)C1=C(O)C(=O)N(c2ccc(S(N)(=O)=O)cc2)C1c1ccccc1 (stereo not given),97.5,110% (inactive),97.5% (inactive),96.7% (inactive),96.7% (inactive),1.46% (inactive),95.2,96.7,-6.53% (inactive),-6.23% (inactive)
CN1C(=O)NC(NC(=O)C2CCCCC2)(C(F)(F)F)C1=O (stereo not given),93,85% (inactive),93% (inactive),98.7% (inactive),106% (inactive),6.06% (inactive),99.8,106,-0.92% (inactive),-0.65% (inactive)
CCN(CC)C(=O)c1sc(NC(=O)c2ccco2)c(C#N)c1C,99.5,103% (inactive),99.5% (inactive),88% (inactive),79.3% (inactive),-7.3% (inactive),86.6,79.3,-4.74% (inactive),-7.26% (inactive)
O=C(NC1CCCC1)c1c[nH]c2ccc(F)cc2c1=O,97.5,90.5% (inactive),97.5% (inactive),92.6% (inactive),92% (inactive),9.81% (inactive),82.1,92,-5.41% (inactive),-3.67% (inactive)
O=C(c1ccc(-c2ccccc2)cc1)N1CCN(c2ncccn2)CC1,91,96.5% (inactive),91% (inactive),94.6% (inactive),103% (inactive),12.7% (inactive),90.5,103,-9.32% (inactive),6.39% (inactive)
COc1ccc(CN(C(=O)CNC(=O)c2ccco2)C(C(=O)NC2CCCC2)c2ccco2)cc1 (stereo not given),91,106% (inactive),91% (inactive),103% (inactive),95.4% (inactive),7.6% (inactive),87.8,95.4,-0.39% (inactive),-5.48% (inactive)
CCC(CO)Nc1ncnc2c1cnn2-c1ccc(Cl)cc1 (stereo not given),94.5,126% (inactive),94.5% (inactive),91.7% (inactive),93.7% (inactive),13.5% (inactive),80.2,93.7,-5.73% (inactive),-5% (inactive)
COc1cccc(-c2cc(C(=O)NCc3ccc(Cl)cc3)no2)c1,84,94% (inactive),84% (inactive),97% (inactive),89.3% (inactive),5.11% (inactive),84.2,89.3,-6.62% (inactive),0.82% (inactive)
CC(C)(C)NC(=O)Cn1nnc(-c2cccs2)n1,94,84% (inactive),94% (inactive),101% (inactive),92.2% (inactive),13.1% (inactive),79.1,92.2,-3.87% (inactive),0% (inactive)
CCc1cccc(NC(=O)C2CCCN(S(=O)(=O)c3c(C)[nH]c(=O)[nH]c3=O)C2)c1 (stereo not given),89.5,82% (inactive),89.5% (inactive),97% (inactive),95% (inactive),6.79% (inactive),88.2,95,-2.89% (inactive),-3.83% (inactive)
CNS(=O)(=O)c1cccc(C(=O)OCC(=O)c2cc(C)n(-c3ccc4c(c3)OCO4)c2C)c1,85.5,92% (inactive),85.5% (inactive),65.6% (inactive),88.4% (inactive),2.79% (inactive),85.6,88.4,-4.42% (inactive),2% (inactive)
CCC(c1nnc(SCC(=O)NCC2CCCO2)n1Cc1ccccc1)N(C)C (stereo not given),98.5,98% (inactive),98.5% (inactive),96.8% (inactive),89.2% (inactive),5.86% (inactive),83.3,89.2,-7.47% (inactive),-1.61% (inactive)
CC(=O)N(C)C1(c2nnnn2CCOC(=O)Nc2ccc(Cl)cc2)CCCCC1,114,114% (inactive),114% (inactive),98.1% (inactive),104% (inactive),12.5% (inactive),91,104,-1.45% (inactive),-8.33% (inactive)
CC1CCN(C(=O)Cn2c(=O)oc3ccccc32)CC1,86.5,108% (inactive),86.5% (inactive),95.1% (inactive),90.7% (inactive),6.24% (inactive),84.5,90.7,0.53% (inactive),-6.55% (inactive)
CCOc1cc2[nH]c(=O)n(CCCCC(=O)N3CCCCCC3)c(=O)c2cc1OCC,90,87.5% (inactive),90% (inactive),91.6% (inactive),76.8% (inactive),2.38% (inactive),74.4,76.8,-3.29% (inactive),-0.36% (inactive)
